The term IC50 denotes the concentration at which inhibition is half-maximal.

Data set [1] deals with Plasmodium falciparum. Description: Antiplasmodial activity against erythrocyte form of chloroquine-sensitive Plasmodium falciparum D10 by parasite lactate dehydrogenase assay. It is filed as functional, organism-based. Summed up:
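Asexual erythrocyte-stage cultures were maintained by a modified Trager–Jensen method. Samples were made as 20 mg/mL stocks in 100% DMSO and diluted in complete medium. The top test concentration was 100 µg/mL, with twofold serial dilution to 10 concentrations (lowest 0.2 µg/mL). Growth was read by parasite lactate dehydrogenase assay in triplicate on one occasion. IC50 came from full dose-response curves.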

In data set [2] the test system is Plasmodium falciparum. Description: Resistance index, ratio of IC50 for chloroquine-resistant Plasmodium falciparum Dd2 to IC50 for chloroquine-sensitive Plasmodium falciparum D10. The format is functional.
For data set [3], the system named is Plasmodium falciparum. Description: Antiplasmodial activity against erythrocyte form of chloroquine-resistant Plasmodium falciparum Dd2 by parasite lactate dehydrogenase assay. It is filed as functional, organism-based. Summed up:
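Continuous culture of asexual erythrocyte stages (modified Trager–Jensen); growth read by parasite lactate dehydrogenase assay (modified Makler). Samples from 20 mg/mL DMSO stock, diluted in complete medium; full dose-response, twofold serial dilutions from 100 µg/mL to 0.2 µg/mL (10 concentrations); chloroquine reference. Triplicate on one occasion; IC50 from non-linear curve fitting.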

Data set [4] deals with CHO. The data set is described as follows: Cytotoxicity against CHO cells by MTT assay. The format is cell-based. The note with it: Cricetulus griseus. Summed up:
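CHO cell growth and survival was read colorimetrically with MTT. Samples were diluted in complete medium on the day of testing as 10-fold serial dilutions to 6 concentrations (100 down to 0.001 µg/mL). Emetine served as reference. Tests were run in triplicate on one occasion. IC50 was obtained by non-linear dose-response curve fitting.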
On the technique in general: Formazan colour is commonly taken as a measure of viable cells.

Data set [5] can be described thus: Selectivity index, ratio of IC50 for CHO cells to IC50 for chloroquine-sensitive Plasmodium falciparum D10. The format is toxicity, cell-based. The settings on record: hamster, read-out: Ratio IC50. Summed up:
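Computed as IC50 from the CHO MTT assay divided by IC50 from the D10 pLDH assay. Both IC50 values came from full dose-response curves, each run in triplicate on one occasion.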

For `CCN(CC)CCC(C)COc1cccc2cccnc12` (configuration not stated), half-maximal inhibition in data set [1] (IC50) was put at 100 µM.

On to `Cc1ccc2c(Cl)cc(Cl)c(OCC(C)CCNCc3ccc(Cl)cc3)c2n1` (configuration not stated), for which the “Ratio IC50” value in data set [2] is on record as 0.11. Besides, the IC50 stood at 2.44 µM in data set [1], 0.26 µM in data set [3] and 4.11 µM in data set [4]. Further, the selectivity ratio in data set [5] turned out to be 2.

In the case of `CCN(CC)CCC(C)COc1c(Cl)cc(Cl)c2cccnc12` (configuration not stated), the IC50 in data set [1] was found to be 8.08 µM.

Turning to `CCN(CC)CCC(C)COc1c(Cl)cc(Cl)c2ccc(C)nc12` (configuration not stated), the “Ratio IC50” value in data set [2] is reported as 0.17. In addition, the IC50 was determined as 3.95 µM in data set [1], 0.68 µM in data set [3] and 224 µM in data set [4]. Also, in data set [5], the selectivity ratio is 57.

On to `Clc1ccc(CNCCCCOc2cccc3ncccc23)cc1`, for which the IC50 in data set [1] was found to be 7.01 µM; in data set [4], 237 µM. Further, in data set [5], the selectivity ratio came out at 34.

As for `CCN(CC)CCC(C)COc1c(Br)cc(Br)c2cccnc12` (configuration not stated), the IC50 in data set [1] worked out at 8.65 µM.

For the compound `CCN(CC)CCCCOc1cccc2cccnc12`, in data set [1], the IC50 stood at 49.2 µM.

Compound `CC(CCNCc1ccc(Cl)cc1)COc1c(I)cc(I)c2cccnc12` (configuration not stated) came in with an IC50 in data set [1] of 9.15 µM.

As to `CC(CCNCc1ccc(Cl)cc1)COc1cccc2cccnc12` (configuration not stated), the concentration for half-maximal inhibition (IC50) in data set [1] is 5.64 µM.

For `CCN(CC)CCC(C)COc1c(I)cc(I)c2cccnc12` (configuration not stated), the IC50 in data set [1] was found to be 13.9 µM.

Take `CCN(CC)CCCCOc1ccc2ncccc2c1`: the IC50 in data set [1] was 6.02 µM.

With `CCN(CC)CCC(C)Cc1cc(Cl)c2cccnc2c1O` (configuration not stated), the “Ratio IC50” value in data set [2] was determined as 0.15. In addition, the IC50 is 1.01 µM in data set [1], 0.15 µM in data set [3] and 4.8 µM in data set [4]. The selectivity ratio in data set [5] was found to be 5.

`CCN(CC)CCCCOc1ccc(Cl)c2cccnc12`: the IC50 in data set [1] was 17.2 µM.

In the case of `CC[C@H]1CN2CCc3cc(OC)c(OC)cc3[C@@H]2C[C@@H]1C[C@H]1NCCc2cc(OC)c(OC)cc21` [EMETINE], in data set [4], it took 0.17 µM to reach half-maximal inhibition (IC50).

In data set [1], `Clc1ccc(CNCCCCOc2ccc(Cl)c3cccnc23)cc1` gave an IC50 of 9.99 µM.

In data set [1], `CCN(CC)CCCCOc1c(I)cc(Cl)c2cccnc12` displayed an IC50 of 9.02 µM.

Take `CC(CCNCc1ccc(Cl)cc1)COc1cccc2ncccc12` (configuration not stated): in data set [1], 23.1 µM corresponded to half-maximal inhibition (IC50).

In data set [1], `CCN(CC)CCCCOc1cccc2ncccc12` came in with an IC50 of 10.2 µM.

`CCN(CC)CCC(C)COc1c(I)cc(Cl)c2cccnc12` (configuration not stated) returned an IC50 in data set [1] of 13 µM.

For the compound `Clc1ccc(CNCCCCOc2ccc3ncccc3c2)cc1`, the IC50 in data set [1] is 7.29 µM; in data set [3], greater than 1 µM; in data set [4] it was 211 µM. For the same compound, the selectivity ratio in data set [5] is 29.
